# Most compounds without a hit are left out; they make up all but 2.1% or so of the library.
# CRFBP-R2 block – antagonists of CRF-BP/CRF-R2 complex, primary screen, cell-based, HEK293, calcium dye fluorescence, uHTS; CRF-induced calcium fluorescence; inhibition, % at 11.8 µM; 350,000 compounds, 0.59% hits;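 active means inhibition of the ligand-induced calcium signal above about 50% at the single tested concentration, limit read from the data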
# hiPSC survival – enhancers of single-cell hiPSC survival, primary screen, ATPlite luminescence. 100% = ROCK inhibitor wells, 0% = DMSO. 360,000 compounds, 0.044% hits. survival enhancement, % at 20 µM; in the data active means survival enhancement above about 18%;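 further: cells exposed to compounds for 16 hours before the ATP read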
# H9c2 protect – cardioprotection against H2O2-induced cell death, primary screen, uHTS, H9c2 cells, ATPLite luminescence | protection from H2O2 cell death, % at 20 µM | H9c2 cardiomyocytes, H2O2 injury protection, 2 h | AID 588492, 2011 | 360,000 compounds, 0.63% hits;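 active means compounds giving at least 50% protection of heart cells from peroxide-induced death in the single-dose screen, raw or plate-pattern-corrected value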;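 further: 0% = DMSO wells with peroxide and 100% = DMSO wells without peroxide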
# beta cell repl – inducers of MIN6 beta-cell proliferation, primary screen, ATP luminescence, uHTS. MIN6 cells proliferation, ATPlite luminescence, 48 h; cells starved in 0.2% serum; 100% = growth in 10% serum. proliferation, % at 10 µM. 330,000 compounds, 0.29% hits. AID 2380, 2010;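 active means compounds whose signal lies at least 3.5 SD above the mean of all wells on their plate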;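 further: 0% = DMSO-treated cells in low-serum medium and 100% = 10% serum control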
# UCH37 DUB inh – inhibitors of human UCH37 deubiquitinase, primary screen, biochemical, Ub-AMC cleavage, fluorescence; inhibition, % (concentration not given with the values); purified proteasome/UCH37; 330,000 compounds, 0.33% hits;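 active means mean inhibition over replicate wells above about 20%, limit read from the data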;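 further: 0% = compound-free wells with enzyme and 100% = wells lacking proteasome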
# Target sequence (Q9Y5K5 whole entry, looked up): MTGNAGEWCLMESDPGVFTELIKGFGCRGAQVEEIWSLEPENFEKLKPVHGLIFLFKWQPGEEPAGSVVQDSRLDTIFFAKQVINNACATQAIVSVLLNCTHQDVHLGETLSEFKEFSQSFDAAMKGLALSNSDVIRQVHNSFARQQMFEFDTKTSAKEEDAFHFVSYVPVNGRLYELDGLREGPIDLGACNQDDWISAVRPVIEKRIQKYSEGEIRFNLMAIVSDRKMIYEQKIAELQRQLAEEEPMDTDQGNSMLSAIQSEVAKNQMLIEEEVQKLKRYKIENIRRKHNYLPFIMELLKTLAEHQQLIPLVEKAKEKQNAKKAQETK
#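 Material: human UCH37 enzyme supplied as purified proteasome complex. Measure: % inhibition of Ub-AMC cleavage fluorescence. Medium: pH 7.4 Tris-HCl (50 mM) with ovalbumin, ATP-MgCl2, DTT. Times: 30 min preincubation with enzyme, 25 min cleavage at room temperature. Detection: AMC fluorescence intensity at 355/460 nm.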
# CRFBP-R2 agonist – agonists of CRF-BP/CRF-R2 complex, primary screen, cell-based, HEK293, calcium dye fluorescence, uHTS; CRF-binding protein / CRF receptor 2 complex (human); calcium dye fluorescence (FLIPR); percent of saturating CRF peptide response; activation, % at 13.2 µM; 350,000 compounds, 0.46% hits; AID 588473, 2011;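 active means activation of at least 50%, plus an integration ratio under a set limit after plate pattern correction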;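 further: plate controls were neutral control wells without compound for no effect and CRF at EC100 for full effect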
# Numbers without * were called inactive; . = no result shown.
SMILES,CRFBP-R2 block,hiPSC survival,H9c2 protect,beta cell repl,UCH37 DUB inh,CRFBP-R2 agonist
CCOCCCN(CC(=O)NC1CCCC1)C(=O)C(=O)Nc1ccc2c(c1)OCCO2,97.2*,-0.5,-2.7,-3.0,2.1,0.3
O=C(CSc1nc2ccccc2[nH]1)NN=Cc1ccncc1,.,.,.,.,4.3,.
Cc1ccc(O)c(CNCCNCc2cc(C)ccc2O)c1,-4.4,-1.1,64.8*,-8.1,1.7,1.2
CC(C)(CNC(=O)c1ccc(Br)o1)CNC(=O)c1ccc(Br)o1,76.4*,0.0,22.8,-0.1,0.3,-0.6
CCC(C)c1ccc(S(=O)(=O)N2CCN(CC(O)COCC3CCCO3)CC2)cc1 (stereo not drawn),64.3*,0.9,-6.2,1.7,4.5,0.8
CC[C@@H](C(=O)[C@@H](C)[C@@H](O)[C@H](C)[C@@H]1O[C@@H]([C@@H](CC)C(=O)O)CC[C@@H]1C)[C@H]1O[C@]2(C=C[C@@H](O)[C@]3(CC[C@@](C)([C@H]4CC[C@](O)(CC)[C@H](C)O4)O3)O2)[C@H](C)C[C@@H]1C,4.9,-5.1,-35.7,.,.,2.6
COc1ccc(-n2c(O)c(/C=N/Nc3nc(C)cc(C)n3)c3ccccc3c2=O)cc1OC,-0.5,-0.9,62.0*,-2.3,4.0,1.3
Cc1nc(CC(=NNc2ccccc2)c2ccc(O)cc2O)cs1,.,.,.,.,8.2,.
O=C(NN=Cc1ccc([N+](=O)[O-])cc1)c1c[nH]c2ccccc12,.,.,.,.,3.9,.
CC(=NOC(=O)c1c(F)cccc1F)c1nccs1,.,.,.,.,1.9,.
CCOC(=O)c1c(NC(=O)COC(=O)Cc2n[nH]c(=O)c3ccccc23)sc(C(=O)NC)c1C,9.4,0.6,106.0*,-0.1,1.2,0.5
COc1ccc(C(C(=O)NC2CCCC2)N(Cc2ccccc2)C(=O)CNC(=O)c2ccco2)cc1 (stereo not drawn),-29.1,-2.0,4.1,-0.5,-0.5,-1.6
COc1cc(-c2nnc(-c3cc(-c4ccccc4)nc4ccccc34)o2)cc(OC)c1OC,-3.7,-0.2,56.3*,.,-107.8,5.1
COc1ccc2c(c1)c(C(=O)O)c(C)n2-c1ccc(Cl)cc1,105.5*,-0.9,8.1,-1.5,-0.1,2.9
COc1ccccc1NC(=O)CN1CCN(c2ccccc2F)CC1,6.0,-2.4,-11.7,2.0,1.4,-2.0
O=C(NN=CC1CCCCC1)c1ccccc1-n1cccc1,.,.,.,.,0.3,.
O=C(CCc1nc2ccccc2c(=O)[nH]1)N1CCN(C/C=C/c2ccccc2)CC1,-33.3,-1.1,59.3*,-3.8,-1.8,-1.0
COc1ccc([N+](=O)[O-])cc1NCc1ccccc1,98.2*,4.3,-9.3,0.0,3.7,-4.1
O=c1sc2ccccc2n1CCOc1ccccc1,36.3,-0.5,-4.3,1.4,3.2,-2.5
CC1(C)CSC(=NCc2ccccc2)N1C(=O)c1cccc([N+](=O)[O-])c1,-94.9,-1.5,1.5,3.1,1.1,272.7*
CN(C)C(=O)c1ccc(-c2n[nH]c(=O)c3ccccc23)cc1,-1.2,0.4,62.5*,-0.2,4.2,2.4
COC(=O)c1ccc(C=NNc2nc3ccccc3[nH]2)cc1,.,.,.,.,5.3,.
COc1ccc(C(=O)NCC(=O)N2CCN(C(=O)c3ccco3)CC2)cc1OC,19.6,-0.2,6.4,3.7,2.6,0.2
COc1cccc(C=NNC(=O)CN(CCc2ccccc2)S(=O)(=O)c2ccc(NC(C)=O)cc2)c1,.,.,.,.,4.6,.
NC(=S)N/N=C/c1c(O)ccc2ccccc12,-0.1,0.2,56.7*,-5.9,.,-4.5
SMILES,CRFBP-R2 block,hiPSC survival,H9c2 protect,beta cell repl,UCH37 DUB inh,CRFBP-R2 agonist
CC(C)CCOP(=O)(c1ccc(N(C)C)cc1)C(Nc1ccccc1)c1ccc(N(C)C)cc1 (stereo not drawn),110.6*,1.2,1.8,-3.7,3.4,7.6
c1ccc2c(c1)CCN(c1nc3ccccc3n3cnnc13)C2,-3.8,5.9,58.5*,-4.4,-3.2,-0.6
CCn1c(CNc2cccc(C(F)(F)F)c2)n[nH]c1=S,-3.8,-0.7,-6.5,-3.5,31.8*,0.4
Cc1ccccc1CN1C(=O)CSC1=NN=Cc1ccco1,.,.,.,.,5.3,.
CN(CCOC(=O)C1c2ccccc2Oc2ccccc21)C(C)(C)C,50.4*,-1.5,1.0,-0.3,3.6,0.1
CC(=O)Nc1cccc(-c2cc(NC=O)c3ncc(-c4ccc(C(C)=O)cc4)n3c2)c1,.,-2.5,92.8*,.,.,.
O=S(=O)(c1cccc2cnccc12)N1CCNCC1,-24.1,27.0*,7.0,1.6,0.2,3.0
CC1(CC(=O)NN=Cc2ccc(-c3cccc(C(F)(F)F)c3)o2)OCCO1,.,.,.,.,-4.2,.
C1=C(c2ccccc2)CCN(c2nc3ccccc3n3cnnc23)C1,-13.6,0.1,66.8*,3.5,-6.3,3.8
COc1cc(C(=O)NCC(=O)N/N=C/c2ccc(-c3ccc([N+](=O)[O-])cc3)o2)cc(OC)c1OC,7.5,0.0,21.5,-5.3,.,0.5
CSc1nnc(C(C)(C)C)c(=O)n1N=Cc1ccccc1,.,.,.,.,2.1,.
CCc1ccc(S(=O)(=O)/N=C2\C=C(NS(=O)(=O)c3ccccc3)C(=O)c3ccccc32)cc1,27.4,0.3,-5.0,-6.8,13.0,-3.1
COc1ccc(C=NNc2nonc2N)c(OC)c1,.,.,.,.,1.4,.
C=CCN1C(=O)/C(=C\C=C2\N(C)c3ccccc3C2(C)C)SC1=S,-68.1,-2.4,-21.5,-3.7,-3.1,104.2*
Oc1ccccc1/C=N/Nc1nccnc1Cl,11.9,-3.7,16.7,-5.4,.,-1.0
CN(CC(=O)Nc1ccc(Cl)c(C(F)(F)F)c1)C(=O)CCc1nc2ccccc2c(=O)[nH]1,-2.2,-0.7,49.4,-0.5,1.3,2.0
Cc1cc(CNC(=O)COC(=O)Cn2[nH]c(=O)c3ccccc3c2=O)cc(C)c1O,10.8,-0.5,104.3*,-0.7,1.1,-0.7
N#CC1(NC(=O)COC(=O)Cn2[nH]c(=O)c3ccccc3c2=O)CCCCC1,-4.0,-0.4,73.8*,4.8,2.8,0.3
